Assay results: ChEMBL document CHEMBL1149070, “Isolation of antirhinoviral sesquiterpenes from ginger (Zingiber officinale)” (J Nat Prod, 1994)
pIC50: −log10 of the molar value.

How the values were obtained:
[1] = tested on: HeLa; experiment: Cytotoxicity against human HeLa cells upto 20 ug/plate; format: cell-based
In short: (§1)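 Cytotoxicity was judged in the plaque-assay plates: confluent M-HeLa monolayers under agarose overlay with sample added from EtOH doubling dilutions (≤1% EtOH), 72 h at 33°, then formol-saline fixed and methyl violet stained. Monolayers were inspected for cell destruction, altered appearance or thinning relative to cell controls (no virus, no sample) and virus controls, up to the top plate concentration.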

[2] = tested on: rhinovirus A1B; experiment: Antiviral activity against Rhinovirus 1B infected in human HeLa cells assessed as reduction in plaque formation per plate after 72 hrs; format: functional, organism-based, Human rhinovirus 1B; set-up: ED50: unit: ug/plate
In short: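 M-HeLa cells were seeded at 10⁶ per plate in MEM with 10% FCS and grown to confluence overnight. They were infected with RV1B at 100-200 pfu/plate for 1 h. Excess virus was replaced with an agarose overlay (MEM, FCS, tryptose broth) holding serial doubling dilutions from EtOH, final EtOH ≤1%. Plates ran 72 h at 33°, then were formol-saline fixed and methyl violet stained.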

[3] = tested on: HeLa; experiment: Cytotoxicity against human HeLa cells upto 1.35 ug/plate; format: cell-based; in short: as §1

SMILES | Activity [1] | ED50 [2] | pIC50 ([2]; Rhinovirus A, HeLa, 72 h) | Activity [3]
C=C(CCC=C(C)C)[C@H]1CC=C(C)CC1 | Non-toxic | 14.3 µg | – | –
C=C1C=C[C@H]([C@H](C)CCC=C(C)C)CC1 | Non-toxic | 0.9 µg | 6.36 | –
CC(C)=CCC[C@@H](C)[C@H]1C=CC(C)=CC1 | Non-toxic | 1.9 µg | – | –
CC(C)=CCC[C@@H](C)c1ccc(C)cc1 | Non-toxic | 20.4 µg | – | –
c1ccc(C2CCc3ccccc3O2)cc1 (stereo unspecified) [FLAVANE] | – | 0.27 µg | – | Non-toxic
